Measurements taken from ChEMBL document CHEMBL4513216, “Probing the Open Global Health Chemical Diversity Library for Multistage-Active Starting Points for Next-Generation Antimalarials” (ACS Infect Dis, 2020).

Test: Toxicity liver stage against HepG2, at 10uM
Type: cell-based
Design: test concentration 10 uM, cell line HepG2-A16-CD81EGFP
Details: human, HepG2-A16-CD81EGFP cells; read-out: INHIBITION
Method in brief: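 Uninfected HepG2-A16-CD81EGFP cells, 3 × 10^3 per well, 1536-well, plated on prespotted compound at 10 μM final, parasite-free screening media added to match infected plates; puromycin 10 μM positive, DMSO 0.5% negative; run in parallel with 48 h PbLuc assay at 37 °C, 5% CO2; viability by CellTiter-Glo luminescence, normalized to controls.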

Row | SMILES | cytotoxicity at 10 µM
1 | O=C(NC[C@H]1OC[C@@H](NCc2ccccc2)[C@@H]1O)Nc1ccccc1 | 1.97%
2 | COc1ccc(Nc2nc(N)c(C(C)=O)s2)cc1Cl | 0.833%
3 | COCCNC(=O)c1nc(NS(=O)(=O)c2ccccc2)sc1C | 9.18%
4 | Cc1nc(C(=O)N2CCN(S(C)(=O)=O)CC2)c(-c2cccc(F)c2)s1 | 1.37%
5 | O=C(Oc1ccccc1)N1CCC(CNS(=O)(=O)c2cccnc2)CC1 | 11.1%
6 | Cc1cc(NC(=O)Cn2cnc(-c3cccs3)cc2=O)sn1 | 0.0962%
7 | COc1ncc(NS(=O)(=O)c2ccc(F)cc2F)cn1 | -3.96%
8 | O=C(C1=CCCC1)N1C[C@H](OCc2cccnc2)[C@H]2OCCC[C@H]21 | 7.86%
9 | Cc1nc(N2CCCC2)nc2c1CCN(C(=O)C(C)C)CC2 | 5.02%
10 | Cc1ncsc1CN1CC[C@H]2OCC[C@@]2(C(=O)N(C)C)C1 | 2.93%
11 | COCCNC(=O)Cn1c(-c2cccc(Cl)c2)nc(C)c(CCO)c1=O | -0.86%
12 | CC(O)CNc1c(NCc2ccco2)c(=O)c1=O (stereo not given) | -3.04%
13 | O=C(NCCSCc1ccco1)c1ccc(N2CCOCC2)cc1 | -0.971%
14 | Cc1nccc([C@H]2C[C@@H]3CCN(S(=O)(=O)N(C)C)C[C@H]3O2)n1 | -10.8%
15 | COCCN1C(=O)[C@]2(CC[C@@H]3CN(C(=O)NCC(C)C)C[C@@H]32)N=C1C | -11.8%
16 | Cc1cccc2c1ccn2CCC(=O)O | 7.47%
17 | c1cc(CN2CCC[C@@H](Cn3nnc(-c4cnccn4)n3)C2)ccn1 | -0.45%
18 | O=C(c1cccnc1)N1CCc2[nH]nc(Nc3ccccc3)c2C1 | 6.83%
19 | CN(CC1(C)COC1)C(=O)c1cc(-c2ccn(C)n2)nc2ccccc12 | 9.81%
20 | CCc1ncc(CN2CCC(O)(c3ccccc3F)CC2)cn1 | -4.68%
21 | CC(C)n1cc(C(=O)N2Cc3ccccc3OC3(CCOCC3)C2)cn1 | 6.61%
22 | O=C(NC1CC1)C1CCc2nnc(-c3cccc(C(F)(F)F)c3)n21 (stereo not given) | 8.6%

Row | SMILES | cytotoxicity at 10 µM
23 | CN(C)C(=O)c1nc(-c2ccc(S(C)(=O)=O)cc2)c2ccccn12 | 8.77%
24 | CC(=O)N1CC(C)CN(Cc2ccon2)c2ccccc21 (stereo not given) | 2%
25 | COc1c(C2CCCN2c2ncnc3c2CCC3)c(C)nn1C (stereo not given) | 10.5%
26 | CC(C)CN(CC(=O)O)C(=O)c1ccc(F)cc1 | -2.83%
27 | COC(=O)CN(C(=O)c1ccc(Cl)o1)c1cccc(F)c1 | 6.11%
28 | Cc1ncc2c(n1)CN(c1ncnc3[nH]ccc13)CC2 | -8.92%
29 | CCn1cc(C(=O)N2CCCN(c3cccnn3)CC2)c2ccccc21 | -0.418%
30 | O=C(CCn1cccn1)NS(=O)(=O)N1CCCc2ccccc21 | 5.65%
31 | O=C(NCCN1CCOCC1)c1cc(-c2ccc(Cl)s2)[nH]n1 | -6.58%
32 | CCN1CCCN(c2ccc(-n3ccc(C)n3)nn2)CC1 | -0.553%
33 | O=C(c1ccc2c(c1)OCCCO2)N1CCCCC1C1OCCO1 (stereo not given) | -0.158%
34 | CCN1CCN(c2ccc(F)cc2C(C)NCc2ccnn2C)CC1 (stereo not given) | -8.33%
35 | CN(CCn1cnnc1)C(=O)c1ccnc(OC2CCC2)c1 | 5.1%
36 | CCCc1n[nH]c(C2CN(C(=O)Cc3ccc(C)nc3)CCO2)n1 (stereo not given) | 6.73%
37 | Cc1n[nH]c(C2CN(C(=O)c3ccon3)CCO2)n1 (stereo not given) | -8.27%
38 | Cc1ccc(CN2CCOCC2)cc1NC(=O)c1ccsc1 | 3.22%
39 | COc1ccc(-n2ccc(C(=O)N(CCN(C)C)C(C)C)n2)cc1 | -3.29%
40 | Cc1cccc(-c2nnc(C(C)NCCn3cc(C)cn3)o2)c1 (stereo not given) | -8.32%
41 | Cc1ccc(CN(C(=O)c2cccc(NC(N)=O)c2)C2CC2)o1 | 2.69%
42 | O=c1cc(CN2CCC(CCc3ccc(O)cc3)CC2)[nH]c(=O)[nH]1 | -0.885%
43 | O=C(CNC(=O)C1CCCC1)NCC(O)c1ccc2ccccc2c1 (stereo not given) | 0.587%
44 | COc1ccc(C(C#N)NC(=O)Cc2ccc(F)c(F)c2)c(OC)c1 (stereo not given) | 21.6%

Row | SMILES | cytotoxicity at 10 µM
45 | COCc1c(Cl)cccc1NC(=O)NCc1cccc(N(C)C)n1 | 0.217%
46 | O=C(CCN1CCSCC1c1ccccc1)N1CCOCC1 (stereo not given) | -12.5%
47 | O=C(NCC(F)F)N1CCC(n2ccc(C(F)(F)F)n2)CC1 | -10.2%
48 | NC(=O)CCN1CCC(C(=O)c2cc(F)ccc2F)CC1 | -4.89%
49 | COCCn1ccc2cc(NC(C)=O)ccc21 | -12%
50 | CS(=O)(=O)N1CCO[C@@H]2CN(C(=O)c3ccnnc3)C[C@@H]2C1 | 5.97%
51 | Cn1cc(-c2ncc3c(c2C(=O)O)CCN(CC2CCOC2)C3)cn1 (stereo not given) | -94.6%
52 | CC(C)C(=O)N1CCC2(COCc3cnc(-c4cccnc4)nc32)C1 (stereo not given) | -102%
53 | CC(C)NC(=O)C1CN(C(=O)Nc2ccccc2)CC12CCOCC2 (stereo not given) | 4.58%
54 | NCC1Cc2cc(-c3cncc(C(=O)N4CCCCC4)n3)cc(F)c2O1 (stereo not given) | -51.8%
55 | CC(C)Cn1cncc1CNC1CCCNC1 (stereo not given) | -0.391%
56 | CCN1CC(C(=O)NCc2noc(Cc3ccccc3)n2)CCC1=O (stereo not given) | -4.7%
57 | COc1cccc(CN2CC(=O)N(c3ccccc3C)CC2C)c1OC (stereo not given) | 2.24%
58 | CC(C)=CCN1CCN(C(=O)c2cc(C(C)C)on2)[C@H]2CS(=O)(=O)C[C@H]21 | 3.54%
59 | CC(C)(N)c1cn(C2CCN(C(=O)CCC3CCCCC3)CC2)nn1 | -6.53%
60 | COc1ccccc1-n1nc(C(C)C)nc1Cc1nnc(N)s1 | 6.48%
61 | CC(C)c1nccn1C(C)C(=O)NC1Cc2ccccc2C1 (stereo not given) | -5.03%
62 | CNc1nc(C(=O)N2CCC3(CCCN(C)C3=O)C2)cs1 (stereo not given) | -8.57%
63 | COc1ccc(S(=O)(=O)N[C@H]2CN(C(C)=O)C[C@@H]2C(C)C)cc1F | -0.277%
64 | OC1CCCN(Cc2cn(CC3CCN(C4CCSCC4)CC3)nn2)C1 (stereo not given) | -61%
65 | CCc1cnc(C)nc1NC(CC)c1cnn(C)c1 (stereo not given) | -11.7%
66 | CSCc1noc(Cn2ncn3cccc3c2=O)n1 | 4.44%

Row | SMILES | cytotoxicity at 10 µM
67 | Cc1ccc(CNC(=O)CCN2CCOC(C(F)(F)F)C2)cc1 (stereo not given) | 3.71%
68 | COCCN(C)C[C@@H]1CN(C(=O)c2sc3ccccc3c2C)C[C@@H]1CO | -7.13%
69 | Cc1[nH]c2c(F)cccc2c1CC(=O)N1CCCC(N)CC1 (stereo not given) | 3.26%
70 | O=C(O)[C@@H]1CN(C(=O)CC2CCCC2)C[C@H]1c1ccc(F)cc1 | -10.2%
71 | CC(C(N)=O)N1CCc2onc(-c3cccc(F)c3)c2C1 (stereo not given) | 3.38%
72 | CC(C)[C@H]1CN(CCS(C)(=O)=O)C[C@@H]1NC(=O)c1ccc(=O)[nH]c1 | 3.06%
73 | CCNc1ncc(C(=O)N2CCC(c3ccccc3C(=O)O)C2)cn1 (stereo not given) | -6.41%
74 | Cc1cnn(C2CN(Cc3nc(-c4cccnc4)no3)C2)c1 | 3.03%
75 | Cc1nc(CN2CCCC2c2c(C)nn(C)c2Cl)oc1C (stereo not given) | -3.33%
76 | c1ccc(-n2cc(CNCC3CCCN3c3cccnn3)nn2)cc1 (stereo not given) | -1.47%
77 | CC(C)c1n[nH]c(C2CN(C(=O)c3cc(C(N)=O)cs3)CCO2)n1 (stereo not given) | 1.17%
78 | Cc1ncc2c(n1)CN(CC(=O)Nc1cccnc1)CC2 | 0.66%
79 | O=C(c1csc(-c2nnc[nH]2)n1)N1CCCCC1Cn1cccn1 (stereo not given) | -4.49%
80 | Cc1cn2c(n1)CCC(NC(=O)Cn1cncn1)C2 (stereo not given) | -3.86%
81 | COCCOc1cccc(CNC(=O)CN2CCN(C)CC2C)c1 (stereo not given) | -4.07%
82 | CC(C)c1ncncc1C(=O)N1CCN(Cc2ccsc2)CC1 | -4.49%
83 | CCc1nc(C2CCCN2C(=O)CCc2cscn2)no1 (stereo not given) | -3.12%
84 | Cc1nc(CC(=O)N2CCn3c(nnc3C(C)C)C2)cs1 | -12.3%
85 | Cc1ccc(C(=O)N(C)Cc2ccc3c(c2)OCO3)c(=O)[nH]1 | -12%
86 | Cc1noc(C)c1CC(=O)N1CCC(Nc2cccnn2)CC1 | -15.8%
87 | O=C(NCCc1ccc(F)cc1)NCC(O)c1cccc(F)c1 (stereo not given) | -1.14%
88 | Cc1nccn1C1CCCN(C(=O)c2cccc3c2OCO3)C1 (stereo not given) | -14.1%

Row | SMILES | cytotoxicity at 10 µM
89 | c1cnnc(NCC2CN(Cc3cccc4c3OCCO4)CCO2)c1 (stereo not given) | -9.93%
90 | CC(C)CN1CCC(C(=O)Nc2cc(C(F)(F)F)c[nH]c2=O)CC1 | -11.3%
91 | CC(C)(C)c1nnc(CN2CCCC2c2noc(C3CC3)n2)o1 (stereo not given) | -2.75%
92 | CCc1nc(C2CCCN2C(=O)CCc2cccs2)no1 (stereo not given) | -3.19%
93 | CC(C)c1nc(C2CCCN2CC(=O)N2CCc3ccccc32)no1 (stereo not given) | -5.84%
94 | OC(COCc1cccs1)CN1CCC(c2ccn[nH]2)CC1 (stereo not given) | -2.66%
95 | COc1cccc(-n2c(C)cc(C(=O)O)c2C)c1 | -8.65%
96 | c1cnn(CC2CN(Cc3noc(C4CC4)n3)CCO2)c1 (stereo not given) | -0.842%
97 | CCCc1n[nH]c(C2CN(CCNS(=O)(=O)CC)CCO2)n1 (stereo not given) | 2.43%
98 | O=C(c1ccc2c(c1)CCCC2)N1CCOCC1c1ncon1 (stereo not given) | -7%
99 | Cc1cnn(CC2CCCCN2Cc2nnc(C3CC3)n2C)c1 (stereo not given) | 2.36%
100 | Cc1nc(CN2CCOC(CN(C)c3cccnn3)C2)cs1 (stereo not given) | 0.938%
101 | CCOc1ccc(Cl)cc1C1CCCN1 (stereo not given) | -12.3%
102 | COCC1CC2(CCN(CC3CC3)CC2)CN1c1ncccn1 (stereo not given) | 14.1%
103 | O=C(c1n[nH]c2c1CCN(Cc1nccs1)C2)N1CCCC1 | -10.7%
104 | CC(C)c1nc(-c2ccnc(N3CCNCC3)n2)no1 | 1.01%
105 | Cn1cc(N2CC3(COCCN(Cc4ccsc4)C3)OCC2=O)cn1 (stereo not given) | 3.55%
106 | Cn1ccc(CN2CCC3(CCCN3CC3CC3)CC2)n1 | -92.4%
107 | O=C(NCc1cccs1)[C@H]1CO[C@H]2CCN(C3CCCC3)C[C@H]2C1 | -110%
108 | COCCO[C@@H]1CCN(Cc2csc(C)n2)[C@H]1Cc1ccccc1 | 5.98%
109 | CC(C)NC(=O)N1C[C@@H]2C[C@H](C(=O)NCc3ccccc3)[C@H](C1)O2 | -0.594%
110 | O=C(NCC1(COc2cnccn2)C[C@@H](O)[C@@H](O)C1)C1CC1 (stereo not given in full) | 7.92%
